From ChEMBL document CHEMBL1144203, “Synthesis and antiviral evaluation of acyclic azanucleosides developed from sulfanilamide as a lead structure” (Bioorg Med Chem, 2008)
The source made the active and inactive calls. The rule behind the calls is not given here.

What was measured:
[1] = tested on: Human alphaherpesvirus 1; assay: Antiviral activity against HSV1 virus infected in HEL cells assessed as inhibition of virus-induced cytopathic effect at 100 uM by MTS assay; assay type: functional, organism-based
[2] = tested on: Felid alphaherpesvirus 1; assay: Antiviral activity against feline herpes virus infected in CRFK cells assessed as inhibition of virus-induced cytopathic effect at 100 uM by MTS assay; assay type: functional, organism-based
[3] = tested on: Mammalian orthoreovirus 1; assay: Antiviral activity against Reovirus1 infected in Vero cells assessed as inhibition of virus-induced cytopathic effect at 100 uM by MTS assay; assay type: functional, organism-based
Outline: (§1)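 Vero cell monolayers were infected with the virus in cell-based CPE assays. EC50 is the concentration giving 50% inhibition of virus-induced cytopathic effect, scored visually or by MTS formazan colorimetric cell-viability read-out. The highest concentration tested was 100 μM for most compounds and lower for a few.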

[4] = tested on: Feline coronavirus; assay: Antiviral activity against feline coronavirus infected in CRFK cells assessed as inhibition of virus-induced cytopathic effect at 100 uM by MTS assay; assay type: functional, organism-based
[5] = tested on: Punta Toro virus; assay: Antiviral activity against Punta Toro virus infected in Vero cells assessed as inhibition of virus-induced cytopathic effect at 100 uM by MTS assay; assay type: functional, organism-based; outline: as §1
[6] = tested on: MDCK; assay: Cytotoxicity against MDCK cells assessed as decrease in cell viability upto 100 uM by MTS assay; assay type: cell-based, Canis lupus familiaris; conditions: dog
[7] = tested on: Respiratory syncytial virus; assay: Antiviral activity against respiratory syncytial virus infected in HeLa cells assessed as inhibition of virus-induced cytopathic effect at 100 uM by MTS assay; assay type: functional, organism-based
Outline: (§2)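 HeLa cells were infected with the virus, and compounds were tested up to 100 μM. EC50 is the concentration that halves virus-induced cytopathic effect, read by visual CPE scoring or by MTS formazan colorimetric viability measurement.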

[8] = Cytotoxicity against CRFK cells assessed as decrease in cell viability upto 100 uM by MTS assay; assay type: cell-based, Felis catus; conditions: cat
[9] = tested on: Coxsackievirus B4; assay: Antiviral activity against Coxsackievirus B4 infected in Vero cells assessed as inhibition of virus-induced cytopathic effect at 100 uM by MTS assay; assay type: functional, organism-based; outline: as §1
[10] = tested on: Coxsackievirus B4; assay: Antiviral activity against Coxsackievirus B4 infected in HeLa cells assessed as inhibition of virus-induced cytopathic effect at 100 uM by MTS assay; assay type: functional, organism-based; outline: as §2
[11] = tested on: Sindbis virus; assay: Antiviral activity against Sindbis virus infected in Vero cells assessed as inhibition of virus-induced cytopathic effect at 100 uM by MTS assay; assay type: functional, organism-based; outline: as §1
[12] = tested on: HeLa; assay: Cytotoxicity against human HeLa cells assessed as decrease in cell viability upto 100 uM by MTS assay; assay type: functional, cell-based
Outline: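 Uninfected HeLa host cells were tested up to 100 μM. CC50 is the concentration causing a 50% drop in cell viability by colorimetric formazan-based MTS assay. Alternatively, MCC is the minimal concentration giving microscopically detectable alteration of normal cell morphology.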

[13] = tested on: Human alphaherpesvirus 2; assay: Antiviral activity against HSV2 virus infected in HEL cells assessed as inhibition of virus-induced cytopathic effect at 100 uM by MTS assay; assay type: functional, organism-based
[14] = tested on: HEL; assay: Cytotoxicity against HEL cells assessed as decrease in cell viability upto 100 uM by MTS assay; assay type: cell-based; conditions: human
[15] = tested on: Human respirovirus 3; assay: Antiviral activity against Parainfluenza 3 virus infected in Vero cells assessed as inhibition of virus-induced cytopathic effect at 100 uM by MTS assay; assay type: functional, organism-based; outline: as §1

SMILES | Activity [1] | Activity [2] | Activity [3] | Activity [4] | Activity [5] | Activity [6] | Activity [7] | Activity [8] | Activity [9] | Activity [10] | Activity [11] | Activity [12] | Activity [13] | Activity [14] | Activity [15]
Cc1cn(CN(CCOC(=O)C(C)(C)C)S(=O)(=O)c2cccc([N+](=O)[O-])c2)c(=O)[nH]c1=O | inactive | inactive | inactive | inactive | inactive | Not Active | inactive | Not Active | inactive | inactive | inactive | inactive | inactive | Not Active | inactive
CC(C)(C)C(=O)OCCN(Cn1ccc(=O)[nH]c1=O)S(=O)(=O)c1ccccc1[N+](=O)[O-] | inactive | inactive | inactive | inactive | inactive | Not Active | inactive | Not Active | inactive | inactive | inactive | inactive | inactive | Not Active | inactive
CC(C)(C)C(=O)OCCN(Cn1cc(F)c(=O)[nH]c1=O)S(=O)(=O)c1ccc(N)cc1 | inactive | inactive | inactive | inactive | inactive | Not Active | inactive | Not Active | inactive | inactive | inactive | inactive | inactive | Not Active | inactive
Cc1cn(CN(CCOC(=O)C(C)(C)C)S(=O)(=O)c2ccc(N)cc2)c(=O)[nH]c1=O | inactive | inactive | inactive | inactive | inactive | Not Active | inactive | Not Active | inactive | inactive | inactive | inactive | inactive | Not Active | inactive
CC(C)(C)C(=O)OCCN(Cn1ccc(=O)[nH]c1=O)S(=O)(=O)c1ccc(N)cc1 | inactive | inactive | inactive | inactive | inactive | Not Active | inactive | Not Active | inactive | inactive | inactive | inactive | inactive | Not Active | inactive
CC(C)(C)C(=O)OCCN(Cn1ccc(=O)[nH]c1=O)S(=O)(=O)c1cccc(N)c1 | inactive | inactive | inactive | inactive | inactive | Not Active | inactive | Not Active | inactive | inactive | inactive | inactive | inactive | Not Active | inactive
Cc1cn(CN(CCO)S(=O)(=O)c2cccc(N)c2)c(=O)[nH]c1=O | inactive | inactive | inactive | inactive | inactive | Not Active | inactive | Not Active | inactive | inactive | inactive | inactive | inactive | Not Active | inactive
CC(=O)Nc1ccc(S(=O)(=O)N(CCO)Cn2cc(C)c(=O)[nH]c2=O)cc1 | inactive | inactive | inactive | inactive | inactive | Not Active | inactive | Not Active | inactive | inactive | inactive | inactive | inactive | Not Active | inactive
CC(C)(C)C(=O)OCCN(Cn1ccc(=O)[nH]c1=O)S(=O)(=O)c1cccc([N+](=O)[O-])c1 | inactive | inactive | inactive | inactive | inactive | Not Active | inactive | Not Active | inactive | inactive | inactive | inactive | inactive | Not Active | inactive
CC(C)(C)C(=O)OCCN(Cn1cc(F)c(=O)[nH]c1=O)S(=O)(=O)c1cccc(N)c1 | inactive | inactive | inactive | inactive | inactive | Not Active | inactive | Not Active | inactive | inactive | inactive | inactive | inactive | Not Active | inactive
Cc1cn(CN(CCOC(=O)C(C)(C)C)S(=O)(=O)c2ccccc2N)c(=O)[nH]c1=O | inactive | inactive | inactive | inactive | inactive | Not Active | inactive | Not Active | inactive | inactive | inactive | inactive | inactive | Not Active | inactive
CC(=O)Nc1ccc(S(=O)(=O)N(CCOC(=O)C(C)(C)C)Cn2cc(F)c(=O)[nH]c2=O)cc1 | inactive | inactive | inactive | inactive | inactive | Not Active | inactive | Not Active | inactive | inactive | inactive | inactive | inactive | Not Active | inactive
CC(C)(C)C(=O)OCCN(Cn1ccc(=O)[nH]c1=O)S(=O)(=O)c1ccccc1N | inactive | inactive | inactive | inactive | inactive | Not Active | inactive | Not Active | inactive | inactive | inactive | inactive | inactive | Not Active | inactive
Cc1cn(CN(CCO)S(=O)(=O)c2ccccc2N)c(=O)[nH]c1=O | inactive | inactive | inactive | inactive | inactive | Not Active | inactive | Not Active | inactive | inactive | inactive | inactive | inactive | Not Active | inactive
